HTR1A agonist – human 5-HT1a receptor agonists, primary screen, cell-based, CHO, Ga15 NFAT-bla reporter. 5-hydroxytryptamine receptor 1A (Homo sapiens), P08908. CHO 5-HT1a Ga15 NFAT-bla reporter, FRET ratio; 0% basal, 100% maximal reference agonist. 0.56% of 65,000 active. AID 567, 2006. activation, % at 10 µM;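 active means activation above the screen-wide mean activation plus 3 SD, cut at about 19% in these data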;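 further: 0% = DMSO wells and 100% = 5-CT at EC100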
5HT1a antag – human 5-HT1a receptor antagonists, primary screen, cell-based, CHO, Ga15 NFAT-bla reporter; CHO 5-HT1a Ga15 NFAT-bla reporter, antagonist mode; inhibition, % at 10 µM; 0.68% of 62,000 active;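 active means inhibition above the mean of all tested compounds plus 3 SD, cut at about 43% in these data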;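 further: receptor stimulated by 5-CT agonist at 100 nM near EC80; beta-lactamase reporter measured by ratiometric fluorescence of a cleavable substrate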
S1P1 ag-PAM – S1P1 agonists and agonism potentiators, primary screen, cell-based, primary and confirmation screens, CRE-bla reporter; Sphingosine 1-phosphate receptor 1 (Homo sapiens), P21453; S1P1 CRE-bla cells, forskolin, beta-lactamase FRET, potentiator mode; S1P1 agonist co-added at EC20, 2 nM; 100% = saturating reference agonist, 0% = basal; activation, % at 9.5 µM; 0.57% of 56,000 active; AID 449, 2006;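 active means activation above a cutoff set at the mean activation of all tested compounds plus 3 SD, cut at about 54% in these data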;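 further: forskolin at 4 µM as EC80 and the EC20 agonist is SEW2871; 100% = SEW2871 at its EC100 plus forskolin at EC80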
Target sequence (P21453 whole entry, looked up): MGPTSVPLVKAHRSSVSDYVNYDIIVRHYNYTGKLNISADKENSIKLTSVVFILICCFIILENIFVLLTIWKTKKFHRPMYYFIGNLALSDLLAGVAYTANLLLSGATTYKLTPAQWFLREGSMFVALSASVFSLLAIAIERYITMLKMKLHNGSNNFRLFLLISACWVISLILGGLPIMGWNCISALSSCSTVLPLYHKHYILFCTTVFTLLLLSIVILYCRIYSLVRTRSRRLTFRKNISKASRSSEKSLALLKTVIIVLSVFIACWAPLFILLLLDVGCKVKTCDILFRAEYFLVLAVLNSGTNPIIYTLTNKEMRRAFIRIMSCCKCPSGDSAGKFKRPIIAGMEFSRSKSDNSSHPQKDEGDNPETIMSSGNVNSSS
HTR1E agonist – 5-HT1E receptor agonists, primary screen, cell-based, HTS. 5-hydroxytryptamine receptor 1E (Homo sapiens), P28566. CHO 5-HT1E Ga15 NFAT-bla reporter, FRET; 0% DMSO wells, 100% control agonist wells. activation, % at 6 µM. 0.69% of 65,000 active. AID 574, 2007;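 active means activation above a set limit, the screen-wide mean activation plus 3 SD, cut at about 8.5% in these data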;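 further: 100% = positive control agonist at 1 µM giving full maximal response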
S1P3 agonist – human S1P3 receptor agonists, primary screen, cell-based, primary and confirmation, NFAT-BLA reporter. S1P3 NFAT-BLA reporter cells, agonism, FRET ratio; relative to 1 µM S1P, basal subtracted. activation, % at 4.5 µM. 0.1% of 60,000 active;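 active means activation above the screen-wide mean plus 3 SD, cut at about 4.5% in these data, passing the limit was not always enough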
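Assay system: CHO cells stably expressing human S1P3, Gα16 and NFAT-β-lactamase reporter. Timing: overnight plating, 4 h compound 37 °C, 2 h substrate RT. Signal: β-lactamase FRET emission ratio 460/535 nm. Measure: percent activation versus median 1 µM S1P response, basal-subtracted, per plate. Repeats: primary screen single test, confirmation screen in triplicate.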
HTR1E antagonist – 5-HT1E receptor antagonists, primary screen, cell-based, HTS. CHO 5-HT1E Ga15 NFAT-bla reporter, FRET, antagonist. 0.99% of 65,000 active. inhibition, % at 6 µM. 5-hydroxytryptamine receptor 1E (Homo sapiens), P28566;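 active means inhibition above a set limit, the mean inhibition across every tested compound plus 3 SD, cut at about 29% in these data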;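 further: signal is the 460 over 535 nm emission ratio of beta-lactamase substrate; 0% = agonist plus DMSO wells and 100% = wells without agonist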
* marks the source's active call; other numbers are inactive results. Rows were chosen to be rich in hits. Some 3% of all compounds tested hit in one or more screens of this group.

CCOC(=O)c1nn(-c2ccccc2)c(C#N)c1NC(=O)c1nn(CC)cc1Br was read as HTR1A agonist 2, 5HT1a antag 17, S1P1 ag-PAM -44, HTR1E agonist 0, S1P3 agonist -1 and HTR1E antagonist 54*.
Screening Cc1ccc(SC/C(O)=C(\C#N)c2nc3ccccc3n2C)cc1 returned HTR1A agonist 0, 5HT1a antag -29, S1P1 ag-PAM -17, HTR1E agonist 0, S1P3 agonist -1 and HTR1E antagonist -10.
Screening CCNc1nc2c(c(=O)n(Cc3ccccc3)c(=O)n2C)n1Cc1ccccc1 returned HTR1A agonist 37*, 5HT1a antag 0, S1P1 ag-PAM -14, HTR1E agonist 0, S1P3 agonist 0 and HTR1E antagonist 0.
Screening COc1ccccc1N1CCN(Cc2cccc(OC)c2OC)CC1 returned HTR1A agonist -2, 5HT1a antag 40, S1P1 ag-PAM -12, HTR1E agonist 3, S1P3 agonist -2 and HTR1E antagonist 0.
Screening N#Cc1nc(-c2ccc(OCc3ccccc3)cc2)oc1NCc1cccnc1 returned HTR1A agonist 1, 5HT1a antag -6, S1P1 ag-PAM 60*, HTR1E agonist 0, S1P3 agonist -1 and HTR1E antagonist 14.
`CCCN(C(=O)c1cccs1)c1nnc(-c2ccncc2)s1` gave HTR1A agonist -1, 5HT1a antag 9, S1P1 ag-PAM 101*, HTR1E agonist 1, S1P3 agonist -1 and HTR1E antagonist 20.
`COc1cc(C2C(C(C)=O)=C(C)Nc3ncnn32)ccc1O` (stereo not given) gave HTR1A agonist -3, 5HT1a antag 0, HTR1E agonist 0 and HTR1E antagonist -9.
O=C(CSc1nc(-c2ccccc2)cc(=O)[nH]1)N1CCc2ccccc21 was read as HTR1A agonist 1, 5HT1a antag -6, HTR1E agonist 1, S1P3 agonist -1 and HTR1E antagonist 1.
`CCOC(=O)c1sc(NC(=O)C2CC=CCC2C(=O)O)nc1C` (stereo not given) gave HTR1A agonist -1, 5HT1a antag -8, S1P1 ag-PAM 16, HTR1E agonist -1, S1P3 agonist -1 and HTR1E antagonist 3.
For COC(=O)c1ccc(C2c3c(oc4cc(C)c(C)cc4c3=O)C(=O)N2CCCN(C)C)cc1 (stereo not given) the results were HTR1A agonist 2, 5HT1a antag 4, S1P1 ag-PAM -4, HTR1E agonist -1, S1P3 agonist -1 and HTR1E antagonist 12.
For c1ccc(-c2nc(-n3ccnc3)nc(-n3ccnc3)n2)cc1 the results were HTR1A agonist -2, 5HT1a antag -9, S1P1 ag-PAM -45, HTR1E agonist 1, S1P3 agonist 0 and HTR1E antagonist 6.
COc1ccc(C(=O)Oc2c(CN3CCOCC3)cc(Cl)c3cccnc23)cc1 was read as HTR1A agonist 1, 5HT1a antag 8, S1P1 ag-PAM 4, HTR1E agonist 2, S1P3 agonist -1 and HTR1E antagonist -2.
`CCCCOc1ccc(C2C3CN(C(=O)OCC)CC=C3C(C#N)=C(N)C2(C#N)C#N)cc1OC` (stereo not given) gave HTR1A agonist 46*, 5HT1a antag -5, S1P1 ag-PAM -21, HTR1E agonist 2, S1P3 agonist 0 and HTR1E antagonist -6.
CCOC(=O)CSc1nc2c(sc(=S)n2Cc2ccco2)c(=O)n1-c1ccccc1 was read as HTR1A agonist 0, 5HT1a antag 55*, HTR1E agonist -2 and HTR1E antagonist 9.
COc1ccc(C2CC(C(F)(F)F)n3nc(C(=O)NCCN4CCOCC4)cc3N2)cc1 (stereo not given) was read as HTR1A agonist 36*, 5HT1a antag 15, S1P1 ag-PAM -13, HTR1E agonist 0, S1P3 agonist -2 and HTR1E antagonist 2.
Cc1ccc2[nH]c3c(N4CCCCCC4)ncnc3c2c1 was read as HTR1A agonist 2, S1P1 ag-PAM 97*, HTR1E agonist 0, S1P3 agonist -4 and HTR1E antagonist 32*.
`CSc1ncccc1C(=O)OCc1ccccc1` gave HTR1A agonist -2, 5HT1a antag -11, S1P1 ag-PAM -23, HTR1E agonist -1, S1P3 agonist 0 and HTR1E antagonist -4.
`O=C(NC(=O)N1CCN(c2ccccc2F)CC1)c1ccccc1` gave HTR1A agonist 17, 5HT1a antag 5, S1P1 ag-PAM 5, HTR1E agonist 18*, S1P3 agonist 0 and HTR1E antagonist 11.
O=C(CSc1n[nH]c(-c2ccccc2)n1)c1ccccc1 was read as HTR1A agonist -3, 5HT1a antag 1, S1P1 ag-PAM -31, HTR1E agonist 0, S1P3 agonist -1 and HTR1E antagonist 1.
CCc1ccccc1OCCCCN1CCCC1 was read as HTR1A agonist -1, 5HT1a antag 6, HTR1E agonist 12*, S1P3 agonist -1 and HTR1E antagonist -9.
Cc1ccc(OCCn2cc(/C(N)=N/O)c3ccccc32)cc1C was read as HTR1A agonist 4, 5HT1a antag 42, S1P1 ag-PAM 68*, HTR1E agonist 1, S1P3 agonist -1 and HTR1E antagonist 36*.
For CN=C1SC(CC(=O)Nc2cccc(C(F)(F)F)c2)C(=O)N1C (stereo not given) the results were HTR1A agonist -1, 5HT1a antag 11, S1P1 ag-PAM -3, HTR1E agonist -1, S1P3 agonist -1 and HTR1E antagonist -8.
`CCN(C(=O)c1ccc(C(C)(C)C)cc1)c1nnc(Cn2nnc3ccccc32)s1` gave HTR1A agonist 5, 5HT1a antag -3, S1P1 ag-PAM 130*, HTR1E agonist 2, S1P3 agonist -2 and HTR1E antagonist -14.
For Cc1ccccc1OCCCN1CCCC1 the results were HTR1A agonist -3, 5HT1a antag -9, S1P1 ag-PAM -12, HTR1E agonist 1, S1P3 agonist 0 and HTR1E antagonist 0.
`COc1ccc(CCn2c(C)cc(C(=O)CSc3nnnn3C)c2C)cc1` gave HTR1A agonist 3, 5HT1a antag 1, S1P1 ag-PAM 7, HTR1E agonist -1, S1P3 agonist 14* and HTR1E antagonist 6.

Source: PubChem BioAssay
